Test results: ChEMBL document CHEMBL1649428, “An ABC transporter of Streptococcus pneumoniae involved in susceptibility to vancoresmycin and bacitracin” (2009)
Values after ≈ are worked out from the molar mass of the structure shown. Bridge positions count the residues as written; N and C are the ends. Square brackets hold non-standard residues; d marks the D form. Peptide text beside a SMILES is read from it. * marks the point of attachment. Ileψ(thiazoline)Cys = CC[C@H](C)[C@H](N)C1=N[C@H](C(=O)*)CS1; dOrn = NCCC[C@@H](N)C(=O)O

Assays:
Format in all cases: functional
Streptococcus pneumoniae [1] = test: Antimicrobial activity against Streptococcus pneumoniae R6 by agar dilution method
Summary of the method: (§1)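 Agar dilution MIC against the strain. Vancoresmycin was tested at 0.3 to 0.8 μg/ml in 0.05 μg/ml steps, diluted from a 0.5 mg/ml methanol stock kept at −20°C. Bacitracin was tested at 0.5 to 6 μg/ml in 0.2 μg/ml steps. Pneumococci are routinely grown at 37°C. MIC is the mean of three independent experiments.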

Streptococcus pneumoniae [2] = test: Antimicrobial activity against copY and cyl deficient Streptococcus pneumoniae VarE mutant by agar dilution method
Streptococcus pneumoniae [3] = test: Antimicrobial activity against copY and cyl deficient Streptococcus pneumoniae VarA mutant by agar dilution method
Streptococcus pneumoniae [4] = test: Antimicrobial activity against copY and cyl deficient Streptococcus pneumoniae VarF mutant by agar dilution method
Streptococcus pneumoniae [5] = test: Antimicrobial activity against Streptococcus pneumoniae VarG transformed with spr0813 C1744T mutant gene by agar dilution method; summary of the method: as §1
Streptococcus pneumoniae [6] = test: Antimicrobial activity against Streptococcus pneumoniae R6 transformed with DNA containing spr0813 C1744T mutant gene selected after drug exposure by agar dilution method; summary of the method: as §1
Streptococcus pneumoniae [7] = test: Antimicrobial activity against Streptococcus pneumoniae R6 transformed with DNA containing spr0813 C1744T::aphIII mutant gene selected after kanamycin exposure by agar dilution method; summary of the method: as §1
Streptococcus pneumoniae [8] = test: Antimicrobial activity against kanamycin-resistant and spr0811-spr0813::aphIII deficient Streptococcus pneumoniae R6 by agar dilution method; summary of the method: as §1
Streptococcus pneumoniae [9] = test: Antimicrobial activity against kanamycin-resistant and spr0811-spr0813::aphIII deficient Streptococcus pneumoniae VarG by agar dilution method; summary of the method: as §1
Streptococcus pneumoniae [10] = test: Antimicrobial activity against Streptococcus pneumoniae R6 transformed with DNA containing spr0813 C1744T mutant gene selected after vancoresmycin exposure by agar dilution method; summary of the method: as §1

Row | Structure (SMILES) | MIC (Streptococcus pneumoniae [1]) [µg/mL] | MIC (Streptococcus pneumoniae [2]) [µg/mL] | MIC (Streptococcus pneumoniae [3]) [µg/mL] | MIC (Streptococcus pneumoniae [4]) [µg/mL] | MIC (Streptococcus pneumoniae [5]) [µg/mL] | MIC (Streptococcus pneumoniae [6]) [µg/mL] | MIC (Streptococcus pneumoniae [7]) [µg/mL] | MIC (Streptococcus pneumoniae [8]) [µg/mL] | MIC (Streptococcus pneumoniae [9]) [µg/mL] | MIC (Streptococcus pneumoniae [10]) [µg/mL]
1 | C/C(=C\CC(O)CC(O)CCC(C)C(O)C(C)C(O)CCCC(O)C(C)C(O)/C(C)=C/C(C)C(=O)/C(C)=C/C(O)C(O)CC(O)CC(OC1OC(C)C(O)C(N)C1O)C(C)CCC(O)CC(O)CCC(C)C(O)C(C)C(O)C(C)C)C(=O)C1=C(O)/C(=C/C(C)C)N(C)C1=O (centres undefined) [VANCORESMYCIN] | 0.4 (≈ 0.298 µM) | 0.7 (≈ 0.521 µM) | 0.7 (≈ 0.521 µM) | 0.65 (≈ 0.484 µM) | 0.5 (≈ 0.372 µM) | 0.5 (≈ 0.372 µM) | 0.5 (≈ 0.372 µM) | 0.4 (≈ 0.298 µM) | 0.4 (≈ 0.298 µM) | 
2 | CC[C@H](C)[C@H](N)C1=N[C@H](C(=O)N[C@@H](CC(C)C)C(=O)N[C@H](CCC(=O)O)C(=O)N[C@H](C(=O)N[C@H]2CCCCNC(=O)[C@H](CC(N)=O)NC(=O)[C@@H](CC(=O)O)NC(=O)[C@H](Cc3cnc[nH]3)NC(=O)[C@@H](Cc3ccccc3)NC(=O)[C@H]([C@@H](C)CC)NC(=O)[C@@H](CCCN)NC2=O)[C@@H](C)CC)CS1 [BACITRACIN] ({Ileψ(thiazoline)Cys}-L[dE]IK[dOrn]I[dF]H[dD]N; lactam 4-C) | 4.8 (≈ 3.37 µM) | 5.2 (≈ 3.65 µM) | 5.2 (≈ 3.65 µM) | 5.2 (≈ 3.65 µM) | 1 (≈ 0.703 µM) | 1 (≈ 0.703 µM) | 1 (≈ 0.703 µM) | 1 (≈ 0.703 µM) | 1 (≈ 0.703 µM) | 1 (≈ 0.703 µM)
